ChEMBL document CHEMBL1759987, “2-Acylamino-5-chlorobenzophenones with enhanced selectivity towards malaria parasites” (Eur J Med Chem, 2011)

Assays:
[1] = Cytotoxicity in human HeLa cells assessed as cell viability after 72 hrs; type: cell-based
In short: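 HeLa cells grown in RPMI 1640 with 10% heat-inactivated FBS and gentamicin at 37 °C. About 10,000 cells seeded per well, preincubated 48 h without compound. DMSO stocks (10 mg/ml) diluted 1:200 in medium and added, then 72 h at 37 °C, 5% CO2. Cells fixed with glutaraldehyde, stained with 0.05% methylene blue, eluted with 0.33 M HCl, OD read at 660 nm.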

[2] = test system: Plasmodium falciparum; test: Antiplasmodial activity against multidrug- resistant Plasmodium falciparum Dd2 assessed as inhibition of [3H]hypoxanthine incorporation after 72 hrs; type: functional, organism-based
In short: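 Dd2 parasites kept in continuous culture and sorbitol-synchronized, then exposed to a range of concentrations for 72 h. Growth read by [3H]-hypoxanthine incorporation and converted to percent inhibition. IC50 taken from sigmoidal dose-response curves fitted with a Hill function. At least three independent repeats, reported as mean ± SEM.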

[3] = Selectivity index, CC50 for HeLa cells to IC50 for Plasmodium falciparum; type: functional

| SMILES | CC50 at 72 h [1] | IC50 [2] | Ratio CC50/IC50 [3] |
| --- | --- | --- | --- |
| O=C(c1ccccc1)c1cc(Cl)ccc1NC(=O)C(c1ccc(-c2ccccc2)cc1)N1CCN(CCO)CC1 (racemic) | 16 µM | 0.28 µM | 59 |
| CC(C)(C)OC(=O)N[C@@H](C(=O)Nc1ccc(Cl)cc1C(=O)c1ccccc1)c1ccccc1 | > 108 µM | 6.18 µM | 17 |
| CCOC(=O)N1CCN(C(C(=O)Nc2ccc(Cl)cc2C(=O)c2ccccc2)c2ccccc2)CC1 (racemic) | 64 µM | 4.26 µM | 15 |
| COC(=O)CN1CCN(C(C(=O)Nc2ccc(Cl)cc2C(=O)c2ccccc2)c2ccccc2)CC1 (racemic) | > 99 µM | > 3 µM | 33 |
| CN1CCN(C(=O)N[C@@H](C(=O)Nc2ccc(Cl)cc2C(=O)c2ccccc2)c2ccccc2)CC1 | 60 µM | 1.35 µM | 45 |
| O=C1CCN(C(C(=O)Nc2ccc(Cl)cc2C(=O)c2ccccc2)c2ccccc2)CC1 (racemic) | 27 µM | 7.43 µM | 4 |
| Cl.NC(Cc1ccccc1)C(=O)Nc1ccc(Cl)cc1C(=O)c1ccccc1 (racemic) | 38 µM | 14.1 µM | 3 |
| O=C(c1ccccc1)c1cc(Cl)ccc1NC(=O)C(c1ccccc1)N1CCN(Cc2ccccc2)CC1 (racemic) | > 118 µM | > 20 µM | 6 |
| O=C(c1ccccc1)c1cc(Cl)ccc1NC(=O)C(c1ccc(C(F)(F)F)cc1)N1CCN(CCO)CC1 (racemic) | 17 µM | 0.6 µM | 28 |
| Cl.N[C@@H](C(=O)Nc1ccc(Cl)cc1C(=O)c1ccccc1)c1ccccc1 | 12 µM | 9.25 µM | 1 |
| O=C(c1ccccc1)c1cc(Cl)ccc1NC(=O)C(c1ccccc1)N1CC[S+]([O-])CC1 (racemic) | 71 µM | 9.02 µM | 8 |
| Cl.NC(C(=O)Nc1ccc(Cl)cc1C(=O)c1ccccc1)c1ccccc1 (racemic) | 37 µM | 6.71 µM | 6 |
| NC(CO)C(=O)Nc1ccc(Cl)cc1C(=O)c1ccccc1 (racemic) | – | > 20 µM | – |
| CCN1CCN(C(C(=O)Nc2ccc(Cl)cc2C(=O)c2ccccc2)c2ccccc2)CC1 (racemic) | 76 µM | 3.62 µM | 21 |
| CN1CCN(C(=O)NC(C(=O)Nc2ccc(Cl)cc2C(=O)c2ccccc2)c2ccccc2)CC1 (single isomer, unassigned) | 72 µM | 4.21 µM | 17 |
| CCCN1CCN(C(C(=O)Nc2ccc(Cl)cc2C(=O)c2ccccc2)c2ccccc2)CC1 (racemic) | 38 µM | 6.23 µM | 6 |
| O=C(c1ccccc1)c1cc(Cl)ccc1NC(=O)C(c1ccccc1)N1CCOCC1 (racemic) | 39 µM | 6.72 µM | 6 |
| O=C(c1ccccc1)c1cc(Cl)ccc1NC(=O)C(c1ccccc1)N1CCN(c2ccccc2)CC1 (racemic) | > 98 µM | > 20 µM | 5 |
| Cl.N[C@H](C(=O)Nc1ccc(Cl)cc1C(=O)c1ccccc1)c1ccccc1 | 43 µM | > 16 µM | 3 |

| SMILES | CC50 at 72 h [1] | IC50 [2] | Ratio CC50/IC50 [3] |
| --- | --- | --- | --- |
| NC(=O)CN1CCN(C(C(=O)Nc2ccc(Cl)cc2C(=O)c2ccccc2)c2ccccc2)CC1 (racemic) | 65 µM | 3.32 µM | 22 |
| CN(C)CCN1CCN(C(C(=O)Nc2ccc(Cl)cc2C(=O)c2ccccc2)c2ccccc2)CC1 (racemic) | 39 µM | 2.56 µM | 15 |
| CC(C)NC(=O)CN1CCN(C(C(=O)Nc2ccc(Cl)cc2C(=O)c2ccccc2)c2ccccc2)CC1 (racemic) | 40 µM | 0.98 µM | 41 |
| CN1CCN(C(C(=O)Nc2ccc(Cl)cc2C(=O)c2ccccc2)c2ccccc2)CC1 (racemic) | 63 µM | 3.54 µM | 18 |
| O=C(c1ccccc1)c1cc(Cl)ccc1NC(=O)C(c1ccc(F)cc1)N1CCN(CCO)CC1 (racemic) | 38 µM | 0.84 µM | 45 |
| O=C(c1ccccc1)c1cc(Cl)ccc1NC(=O)C(c1ccccc1)N1CCSCC1 (racemic) | > 111 µM | 11.5 µM | 10 |
| O=C(c1ccccc1)c1cc(Cl)ccc1NC(=O)C(c1ccccc1)N1CCN(c2ccc([N+](=O)[O-])cc2)CC1 (racemic) | > 90 µM | > 20 µM | 5 |
| O=C(c1ccccc1)c1cc(Cl)ccc1NC(=O)C(c1ccccc1)N1CCCCC1 (racemic) | 63 µM | 10.2 µM | 6 |
| O=C(c1ccccc1)c1cc(Cl)ccc1NC(=O)C(c1ccccc1)n1ccnc1 (racemic) | 55 µM | 4.51 µM | 12 |
| O=C(c1ccccc1)c1cc(Cl)ccc1NC(=O)C(c1cccc2ccccc12)N1CCN(CCO)CC1 (racemic) | 17 µM | 0.95 µM | 18 |
| O=C(c1ccccc1)c1cc(Cl)ccc1NC(=O)C(c1ccccc1)N1CCN(CCO)CC1 (racemic) | 49 µM | 0.33 µM | 150 |
| O=C(c1ccccc1)c1cc(Cl)ccc1NC(=O)C(c1ccc(Br)cc1)N1CCN(CCO)CC1 (racemic) | 17 µM | 0.56 µM | 31 |
| CC(C)(C)OC(=O)N[C@H](C(=O)Nc1ccc(Cl)cc1C(=O)c1ccccc1)c1ccccc1 | > 108 µM | 8.47 µM | 13 |
| O=C(O)CN1CCN(C(C(=O)Nc2ccc(Cl)cc2C(=O)c2ccccc2)c2ccccc2)CC1 (racemic) | > 102 µM | > 3 µM | 34 |
| O=CN1CCN(C(C(=O)Nc2ccc(Cl)cc2C(=O)c2ccccc2)c2ccccc2)CC1 (racemic) | 50 µM | 3.77 µM | 13 |
| O=C(c1ccccc1)c1cc(Cl)ccc1NC(=O)C(c1ccc2ccccc2c1)N1CCN(CCO)CC1 (racemic) | 17 µM | 0.18 µM | 94 |
| O=C(c1ccccc1)c1cc(Cl)ccc1NC(=O)C(c1ccccc1)N1CCC(CCO)CC1 (racemic) | 19 µM | 15 µM | 1 |
| CC(C)(C)OC(=O)N1CCN(C(C(=O)Nc2ccc(Cl)cc2C(=O)c2ccccc2)c2ccccc2)CC1 (centres undefined) | > 94 µM | 8.21 µM | 11 |
